The term IC50 denotes the concentration needed to halve the response being measured.

Assay type in all cases: functional, cell-based
For assay [1], the system named is HeLa. In words: Cytotoxicity against human HeLa cells after 2 days by MTT assay. The conditions noted are these: 48 h. Summed up: (§1)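 Cells grown in RPMI-1640 and seeded in 96-well plates for 4 h before sample addition. Test samples were tested at four concentrations, with 37 °C incubation for 2 days. MTT solution (5 mg/mL) was then added for a further 4 h. Formazan was dissolved in 10% SDS in 0.01 M HCl and absorbance read at 550 nm. IC50 determined; 5-fluorouracil served as positive control.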
For orientation: Tetrazolium assays rely on reduction of a dye to a coloured formazan, in cell work by metabolically active cells.

The test system of assay [2] is HT-29. As to the kind of experiment: Cytotoxicity against human HT-29 cells after 2 days by MTT assay. To be noted: HT-29, 48 h. The essentials:
as §1

The test system of assay [3] is A549. As to the kind of experiment: Cytotoxicity against human A549 cells after 2 days by MTT assay. To be noted: A549, 48 h. The essentials:
as §1

Assay [4] deals with MCF7. In words: Cytotoxicity against human MCF7 cells after 2 days by MTT assay. The conditions noted are these: MCF7, 48 h. Summed up:
as §1

Consider `CC(=O)OC[C@H]1O[C@H](O[C@]2(COC(C)=O)O[C@H](CO)[C@@H](OC(C)=O)[C@@H]2OC(=O)/C=C/c2ccc(O)cc2)[C@H](O)[C@@H](O)[C@@H]1O`, for which the IC50 in assay [1] was determined as 110 nM; in assay [2] it was 180 nM; in assay [3], 290 nM; in assay [4], 620 nM.

For `CC(=O)OC[C@H]1O[C@H](O[C@]2(COC(C)=O)O[C@H](CO)[C@@H](O)[C@@H]2OC(=O)/C=C/c2ccc(O)cc2)[C@H](O)[C@@H](O)[C@@H]1OC(C)=O`, the IC50 in assay [1] was 970 nM; in assay [2], 1480 nM; in assay [3], 490 nM; in assay [4], 1220 nM.

Regarding `CC(=O)OC[C@H]1O[C@H](O[C@]2(CO)O[C@H](CO)[C@@H](O)[C@@H]2OC(=O)/C=C/c2ccc(O)cc2)[C@H](O)[C@@H](OC(C)=O)[C@@H]1OC(C)=O`, the IC50 in assay [1] worked out at 3800 nM; in assay [2] it was 2780 nM; in assay [3], 1470 nM; in assay [4], 2930 nM.

As for `COc1cc(/C=C/C(=O)O[C@H]2[C@H](O)[C@@H](CO)O[C@@]2(COC(C)=O)O[C@H]2O[C@H](COC(C)=O)[C@@H](O)[C@H](O)[C@H]2OC(C)=O)ccc1O`, the IC50 was determined as 1090 nM in assay [1], 460 nM in assay [2], 450 nM in assay [3] and 770 nM in assay [4].

Regarding `CC(=O)OC[C@H]1O[C@H](O[C@]2(CO)O[C@H](CO)[C@@H](O)[C@@H]2OC(=O)/C=C/c2ccc(O)cc2)[C@H](OC(C)=O)[C@@H](OC(C)=O)[C@@H]1O`, the IC50 turned out to be 4320 nM in assay [1], 2450 nM in assay [2], 1120 nM in assay [3] and 980 nM in assay [4].

As for `CC(=O)OC[C@H]1O[C@H](O[C@]2(COC(C)=O)O[C@H](CO)[C@@H](O)[C@@H]2OC(=O)/C=C/c2ccc(O)cc2)[C@H](O)[C@@H](OC(C)=O)[C@@H]1O`, the IC50 in assay [1] came to 1330 nM; in assay [2], 2100 nM; in assay [3], 2560 nM; in assay [4], 1440 nM.

As for `CC(=O)OC[C@H]1O[C@H](O[C@]2(COC(C)=O)O[C@H](CO)[C@@H](O)[C@@H]2OC(=O)/C=C/c2ccc(O)cc2)[C@H](OC(C)=O)[C@@H](O)[C@@H]1O`, the half-maximal inhibitory concentration (IC50) was found to be 2490 nM in assay [1], 3960 nM in assay [2], 3200 nM in assay [3] and 3440 nM in assay [4].

On to `O=c1[nH]cc(F)c(=O)[nH]1` [FLUOROURACIL], for which, in assay [2], it took 17200 nM to reach half-maximal inhibition (IC50).

The values are drawn from ChEMBL document CHEMBL3259818, “Tomensides A-D, new antiproliferative phenylpropanoid sucrose esters from Prunus tomentosa leaves” (Bioorg Med Chem Lett, 2014).
